Laboratory results published in ChEMBL document CHEMBL4376844, “A Novel Decalin-Based Bicyclic Scaffold for FKBP51-Selective Ligands” (J Med Chem, 2020).
Active and inactive are the calls of the source. The calls are words filed in the database; no cut-off is given here.

Columns and labels:
[1] = molecular target: T1, Peptidyl-prolyl cis-trans isomerase FKBP4 (Homo sapiens, UniProt Q02790); experiment: Inhibition of human full length N-terminal His-tagged/C-terminal FLAG tagged FKBP52 expressed in Escherichia coli BL21 (DE3) cells incubated for 30 mins by competitive fluorescence polarization assay; conditions: 0.5 h
T1 sequence (Q02790 whole entry): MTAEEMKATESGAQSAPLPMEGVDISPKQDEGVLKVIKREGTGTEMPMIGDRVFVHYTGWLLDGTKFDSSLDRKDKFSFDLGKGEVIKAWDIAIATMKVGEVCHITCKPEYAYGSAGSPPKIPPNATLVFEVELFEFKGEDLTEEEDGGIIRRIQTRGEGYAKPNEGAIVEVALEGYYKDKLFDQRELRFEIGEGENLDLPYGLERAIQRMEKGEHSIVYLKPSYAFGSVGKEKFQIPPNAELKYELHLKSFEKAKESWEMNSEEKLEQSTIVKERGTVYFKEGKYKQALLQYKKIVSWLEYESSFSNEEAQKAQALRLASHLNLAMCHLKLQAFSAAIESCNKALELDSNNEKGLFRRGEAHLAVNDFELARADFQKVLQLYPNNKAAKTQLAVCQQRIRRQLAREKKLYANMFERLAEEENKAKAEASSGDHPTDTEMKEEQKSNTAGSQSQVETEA

KB [2] = experiment: Induction of apoptosis in human KB/HeLa cells overexpressing FKBP51 assessed as increase in early apoptotic cells incubated for 40 hrs by annexin V and propidium iodide based flow cytometry analysis; assay type: functional, cell-based
KB [3] = experiment: Induction of apoptosis in human KB/HeLa cells overexpressing FKBP51 assessed as early apoptotic cells at 25 uM incubated for 40 hrs by AnnexinV-FITC and propidium iodide staining based flow cytometry analysis (reference value: 3.5%); assay type: functional
KB [4] = experiment: Induction of apoptosis in human KB/HeLa cells overexpressing FKBP51 assessed as late apoptotic cells at 50 uM incubated for 40 hrs by AnnexinV-FITC and propidium iodide staining based flow cytometry analysis (reference value: 3.4%); assay type: functional
KB [5] = experiment: Cytotoxicity against human KB/HeLa cells overexpressing FKBP51 assessed as induction of cell death by measuring hypodiploid cells at 60 uM incubated for 72 hrs by propidium iodide based flow cytometry analysis (reference value: 4.7%); assay type: functional
KB [6] = experiment: Induction of apoptosis in human KB/HeLa cells overexpressing FKBP51 assessed as early apoptotic cells at 12 uM incubated for 40 hrs by AnnexinV-FITC and propidium iodide staining based flow cytometry analysis (reference value: 3.5%); assay type: functional
KB [7] = experiment: Induction of apoptosis in human KB/HeLa cells overexpressing FKBP51 assessed as late apoptotic cells at 25 uM incubated for 40 hrs by AnnexinV-FITC and propidium iodide staining based flow cytometry analysis (reference value: 3.4%); assay type: functional
KB [8] = experiment: Induction of apoptosis in human KB/HeLa cells overexpressing FKBP51 assessed as viable cells at 12 uM incubated for 40 hrs by AnnexinV-FITC and propidium iodide staining based flow cytometry analysis (reference value: 87.7%); assay type: functional; conditions: read-out: Activity
KB [9] = experiment: Induction of apoptosis in human KB/HeLa cells overexpressing FKBP51 assessed as late apoptotic cells at 12 uM incubated for 40 hrs by AnnexinV-FITC and propidium iodide staining based flow cytometry analysis (reference value: 3.4%); assay type: functional
KB [10] = experiment: Induction of apoptosis in human KB/HeLa cells overexpressing FKBP51 assessed as viable cells at 25 uM incubated for 40 hrs by AnnexinV-FITC and propidium iodide staining based flow cytometry analysis (reference value: 87.7%); assay type: functional; conditions: read-out: Activity
KB [11] = experiment: Cytotoxicity against human KB/HeLa cells overexpressing FKBP51 assessed as induction of cell death by measuring hypodiploid cells at 20 uM incubated for 72 hrs by propidium iodide based flow cytometry analysis (reference value: 4.7%); assay type: functional
KB [12] = experiment: Induction of apoptosis in human KB/HeLa cells overexpressing FKBP51 assessed as necrotic cells at 12 uM incubated for 40 hrs by AnnexinV-FITC and propidium iodide staining based flow cytometry analysis (reference value: 5.4%); assay type: functional
KB [13] = experiment: Cytotoxicity against human KB/HeLa cells overexpressing FKBP51 assessed as induction of cell death by measuring hypodiploid cells at 1 uM incubated for 72 hrs by propidium iodide based flow cytometry analysis (reference value: 4.7%); assay type: functional
KB [14] = experiment: Induction of apoptosis in human KB/HeLa cells overexpressing FKBP51 assessed as early apoptotic cells at 50 uM incubated for 40 hrs by AnnexinV-FITC and propidium iodide staining based flow cytometry analysis (reference value: 3.5%); assay type: functional
KB [15] = experiment: Induction of apoptosis in human KB/HeLa cells overexpressing FKBP51 assessed as necrotic cells at 50 uM incubated for 40 hrs by AnnexinV-FITC and propidium iodide staining based flow cytometry analysis (reference value: 5.4%); assay type: functional
KB [16] = experiment: Cytotoxicity against human KB/HeLa cells overexpressing FKBP51 assessed as induction of cell death incubated for 72 hrs by propidium iodide based flow cytometry analysis; assay type: functional
In short: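 KB cells exposed to a range of compound doses for 72 h. 1×10^5 cells washed in PBS, then permeabilized in 0.1% sodium citrate, 0.1% Triton X-100 and 50 µg/mL propidium iodide for 30 min at 4°C in the dark. Nuclear DNA content read by flow cytometry on a log scale with debris gated out by forward scatter; % hypodiploid nuclei taken as dead cells. Four experiments, each in triplicate.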

KB [17] = experiment: Induction of apoptosis in human KB/HeLa cells overexpressing FKBP51 assessed as viable cells at 50 uM incubated for 40 hrs by AnnexinV-FITC and propidium iodide staining based flow cytometry analysis (reference value: 87.7%); assay type: functional; conditions: read-out: Activity
[18] = molecular target: T2, Peptidyl-prolyl cis-trans isomerase FKBP5 (Homo sapiens, UniProt Q13451); experiment: Inhibition of human full length N-terminal His-tagged/C-terminal FLAG tagged FKBP51 expressed in Escherichia coli BL21 (DE3) cells incubated for 30 mins by competitive fluorescence polarization assay
T2 sequence (Q13451 whole entry): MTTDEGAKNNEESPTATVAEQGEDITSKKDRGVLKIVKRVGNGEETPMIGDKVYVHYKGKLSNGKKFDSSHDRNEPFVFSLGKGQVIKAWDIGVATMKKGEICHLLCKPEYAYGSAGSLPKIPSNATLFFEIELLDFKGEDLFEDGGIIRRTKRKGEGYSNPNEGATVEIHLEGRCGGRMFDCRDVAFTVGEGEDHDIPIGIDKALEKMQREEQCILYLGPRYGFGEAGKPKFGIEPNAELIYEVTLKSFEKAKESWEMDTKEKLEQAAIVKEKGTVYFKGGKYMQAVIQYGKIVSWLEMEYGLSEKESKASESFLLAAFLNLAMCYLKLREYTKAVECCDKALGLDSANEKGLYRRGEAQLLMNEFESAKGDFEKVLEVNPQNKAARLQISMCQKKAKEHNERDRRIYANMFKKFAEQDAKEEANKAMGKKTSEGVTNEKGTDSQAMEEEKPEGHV

KB [19] = experiment: Cytotoxicity against human KB/HeLa cells overexpressing FKBP51 assessed as induction of cell death by measuring hypodiploid cells at 6 uM incubated for 72 hrs by propidium iodide based flow cytometry analysis (reference value: 4.7%); assay type: functional
KB [20] = experiment: Induction of apoptosis in human KB/HeLa cells overexpressing FKBP51 assessed as necrotic cells at 25 uM incubated for 40 hrs by AnnexinV-FITC and propidium iodide staining based flow cytometry analysis (reference value: 5.4%); assay type: functional
HeLa = experiment: Induction of apoptosis in human HeLa cells expressing low leves of FKBP51 at 50 uM incubated for 40 hrs by AnnexinV-FITC and propidium iodide staining based flow cytometry analysis; assay type: functional, cell-based
KB [21] = experiment: Induction of apoptosis in human KB/HeLa cells overexpressing FKBP51 assessed as necrotic cells at 1 uM incubated for 40 hrs by AnnexinV-FITC and propidium iodide staining based flow cytometry analysis (reference value: 5.4%); assay type: functional
KB [22] = experiment: Induction of apoptosis in human KB/HeLa cells overexpressing FKBP51 assessed as late apoptotic cells at 1 uM incubated for 40 hrs by AnnexinV-FITC and propidium iodide staining based flow cytometry analysis (reference value: 3.4%); assay type: functional
KB [23] = experiment: Induction of apoptosis in human KB/HeLa cells overexpressing FKBP51 assessed as viable cells at 1 uM incubated for 40 hrs by AnnexinV-FITC and propidium iodide staining based flow cytometry analysis (reference value: 87.7%); assay type: functional; conditions: read-out: Activity
KB [24] = experiment: Induction of apoptosis in human KB/HeLa cells overexpressing FKBP51 assessed as early apoptotic cells at 1 uM incubated for 40 hrs by AnnexinV-FITC and propidium iodide staining based flow cytometry analysis (reference value: 3.5%); assay type: functional

Structure (SMILES): COc1ccc(CCC(OC(=O)C2CCCCN2C(=O)[C@@H]2C[C@@H](O)[C@@H](O)[C@@H]3CCCC[C@H]32)c2cccc(OCCN3CCOCC3)c2)cc1OC (single isomer, unassigned)
- inhibition (INH) [1]: Not Active
- Activity (KB [2]): Dose-dependent effect
- Activity (KB [3]): 11.1%
- Activity (KB [4]): 11.4%
- Activity (KB [5]): 26.1%
- Activity (KB [6]): 10.1%
- Activity (KB [7]): 9.6%
- viability at 12 µM (KB [8]): 73.7%
- Activity (KB [9]): 6.6%
- viability at 25 µM (KB [10]): 72.5%
- Activity (KB [11]): 15.3%
- Activity (KB [12]): 9.6%
- Activity (KB [13]): 5.6%
- Activity (KB [14]): 21.7%
- Activity (KB [15]): 8.1%
- Activity (KB [16]): Dose-dependent effect
- viability at 50 µM (KB [17]): 58.9%
- Ki [18]: 280 nM
- Activity (KB [19]): 11.6%
- Activity (KB [20]): 6.8%
- Activity (HeLa): Active

Structure (SMILES): COc1ccc(CC[C@@H](OC(=O)[C@@H]2CCCCN2C(=O)[C@H](c2cc(OC)c(OC)c(OC)c2)C2CCCCC2)c2cccc(OCC(=O)O)c2)cc1OC
- Activity (KB [21]): 2.1%
- Activity (KB [22]): 12.6%
- viability at 1 µM (KB [23]): 65.1%
- Activity (KB [24]): 20.2%
